The values that follow come from ChEMBL document CHEMBL2384939, “Synthesis of pyrazolo[1,5-a]pyrimidine linked aminobenzothiazole conjugates as potential anticancer agents” (Bioorg Med Chem Lett, 2013).

Activity calls are given as the source filed them. The rule behind the calls is not given here.

For experiment [1], the system named is CAKI-1. Briefly: Cytotoxicity against human Caki1 cells after 48 hrs by MTT assay. The class given is functional. The note with it: CAKI-1, 48 h. For orientation: Formazan colour is commonly taken as a measure of viable cells.
For experiment [2], the system named is SK-MEL-28. The experiment can be described thus: Cytotoxicity against human SK-MEL-28 cells after 48 hrs by MTT assay. The format is functional. To be noted: SK-MEL-28, 48 h.
The subject of experiment [3] is K562. The experiment can be described thus: Cytotoxicity against human K562 cells after 48 hrs by MTT assay. The note with it: K562, 48 h. The class given is functional.
Experiment [4] has as its system MDA-MB-231. Briefly: Cytotoxicity against human MDA-MB-231 cells after 48 hrs by MTT assay. The format is functional. The note with it: MDA-MB-231, 48 h.
Experiment [5] can be described thus: Cytotoxicity against human NCI-ADR-RES cells after 48 hrs by MTT assay. The class given is functional.
Experiment [6] deals with A549. The experiment can be described thus: Induction of apoptosis in human A549 cells assessed as DNA fragmentation at 2 uM after 48 hrs by agarose gel electrophoresis. The class given is functional, cell-based. The gist of the method: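 A549 cells (1×10^6) seeded in six-well plates for 24 h, then exposed to 2 µM compound or roscovitine for 48 h and pelleted. Lysate treated with SDS and RNase-A (2 h, 56 °C), then proteinase K (2 h, 37 °C). DNA precipitated with ammonium acetate/cold ethanol, dissolved in TE, and laddering resolved on 2% agarose gel against a 50 bp marker.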

Experiment [7] relates to Malme-3M. The experiment can be described thus: Cytotoxicity against human MALME-3M cells after 48 hrs by MTT assay. The class given is functional.
The test system of experiment [8] is U-251. Briefly: Cytotoxicity against human U251 cells after 48 hrs by MTT assay. The class given is functional. The note with it: U-251, 48 h.
For experiment [9], the system named is LOX IMVI. Briefly: Cytotoxicity against human LOXIMVI cells after 48 hrs by MTT assay. The format is functional.
Experiment [10] deals with A549. The experiment can be described thus: Induction of apoptosis in human A549 cells assessed as nuclear fragmentation at 2 uM after 48 hrs by Hoechst staining assay. The format is functional, cell-based. Put shortly:
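A549 cells (10,000 per 18-mm coverslip) grown 24 h, then given 2 µM compound for 48 h, with 0.001% DMSO vehicle and roscovitine controls. Hoechst 33258 (0.5 mg/mL) in 4% paraformaldehyde was added for 30 min. Randomly chosen fields were imaged by fluorescence microscopy and apoptotic cells scored manually by cytoplasmic condensation, apoptotic bodies and nuclear fragmentation.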

Experiment [11] relates to SNB-19. The experiment can be described thus: Cytotoxicity against human SNB19 cells after 48 hrs by MTT assay. The class given is functional. To be noted: SNB-19, 48 h.
Experiment [12] has as its system HOP-92. The experiment can be described thus: Cytotoxicity against human HOP92 cells after 48 hrs by MTT assay. The format is functional. The note with it: HOP-92, 48 h.
Experiment [13] concerns A498. The experiment can be described thus: Cytotoxicity against human A498 cells after 48 hrs by MTT assay. The class given is functional. To be noted: A498, 48 h.
The test system of experiment [14] is A549. Briefly: Induction of apoptosis in human A549 cells assessed as activation of caspase-3 at 1 to 2 uM after 48 hrs by ELISA relative to control. The class given is functional, cell-based. The gist of the method: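 A549 lung cancer cells exposed to 1 and 2 µM compound for 48 h, with roscovitine as positive control. Pellets lysed for 15 min, and supernatant caspase-3 activity read by a commercial colorimetric kit relative to untreated control. Values are mean ± SD of two experiments run in triplicate.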

In experiment [15] the test system is NCI-H522. Briefly: Cytotoxicity against human NCI-H522 cells after 48 hrs by MTT assay. The class given is functional. The note with it: NCI-H522, 48 h.
For experiment [16], the system named is HeLa. Briefly: Cytotoxicity against human HeLa cells after 48 hrs by MTT assay. The class given is functional, cell-based. Put shortly: (§1)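 MTT assay: […] were plated in DMEM with 10% FBS and incubated for 24 h at 37 °C under CO2. Compounds diluted in culture medium were added alongside a vehicle control for 48 h. MTT (10 µl of a 5 mg/ml stock) was added for a further 4 h. The supernatant was then removed, the formazan dissolved in DMSO, and absorbance read at 540 nm. IC50 was derived.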

Experiment [17] has as its system MDA-MB-435. Briefly: Cytotoxicity against human MDA-MB-435 cells after 48 hrs by MTT assay. The class given is functional. To be noted: MDA-MB-435, 48 h.
In experiment [18] the test system is Hs-578T. Briefly: Cytotoxicity against human Hs578T cells after 48 hrs by MTT assay. The format is functional.
The test system of experiment [19] is DU-145. The experiment can be described thus: Cytotoxicity against human DU145 cells after 48 hrs by MTT assay. The format is functional, cell-based. To be noted: DU-145, 48 h. The gist of the method:
as §1

In experiment [20] the test system is UACC-62. The experiment can be described thus: Cytotoxicity against human UACC62 cells after 48 hrs by MTT assay. The format is functional. The note with it: UACC-62, 48 h.
Experiment [21] has as its system KM12. The experiment can be described thus: Cytotoxicity against human KM12 cells after 48 hrs by MTT assay. To be noted: KM12, 48 h. The format is functional.
Experiment [22] relates to SK-MEL-5. Briefly: Cytotoxicity against human SK-MEL-5 cells after 48 hrs by MTT assay. The class given is functional. The note with it: SK-MEL-5, 48 h.
For experiment [23], the system named is OVCAR-4. The experiment can be described thus: Cytotoxicity against human OVCAR4 cells after 48 hrs by MTT assay. The class given is functional. The note with it: OVCAR-4, 48 h.
Experiment [24] has as its system MOLT-4. Briefly: Cytotoxicity against human MOLT4 cells after 48 hrs by MTT assay. The class given is functional. The note with it: MOLT-4, 48 h.
Experiment [25] relates to RPMI-8226. The experiment can be described thus: Cytotoxicity against human RPMI8226 cells after 48 hrs by MTT assay. The class given is functional. The note with it: RPMI-8226, 48 h.
Experiment [26] has as its system UO-31. The experiment can be described thus: Cytotoxicity against human UO31 cells after 48 hrs by MTT assay. The format is functional. The note with it: UO-31, 48 h.

A word on the GI50: it is the concentration at which growth is held to half of that of the control. Lower therefore signals more potent growth inhibition. In general, IC50 refers to the midpoint of a concentration-inhibition curve. Turning to `COc1cc(-c2cc(C(=O)Nc3nc4ccccc4s3)nc3cc(-c4ccccc4)nn23)cc(OC)c1OC`, the concentration for 50% growth inhibition (GI50) in [1] was found to be 53.7 µM; in [2], 3.3 µM; in [3], 25 µM; in experiment [4] it was 5.6 µM; in experiment [5], 19.6 µM; in experiment [7] it was 12 µM. For the same compound, the GI50 in experiment [8] turned out to be 5.1 µM; in [9] it was 5.5 µM; in experiment [11], 16.7 µM; in experiment [12], 0.7 µM; in experiment [13], 9.2 µM; in [15], 1.9 µM. Further, the concentration for 50% growth inhibition (GI50) in experiment [17] worked out at 2.6 µM; in experiment [18] it was 4.7 µM; in [19] it was 65 µM; in [20], 14.4 µM; in experiment [21], 22 µM; in experiment [22], 13.8 µM. Besides, the result in experiment [6], in experiment [10] and in [14] was Active. Also, the figures for the half-maximal inhibitory concentration (IC50) in [16] and in experiment [19] were 7.07 µM and 3.16 µM, respectively.

With `O=C(Nc1nc2ccccc2s1)c1cc(-c2ccc(F)cc2)n2nc(-c3ccccc3)cc2n1`, the GI50 in [23] was found to be 1.8 µM; in [3], 4.2 µM; in [4], 2.3 µM; in experiment [7], 3.7 µM; in experiment [8] it was 2 µM; in [24] it was 21 µM. Besides, the 50% growth inhibitory concentration (GI50) in experiment [11] came out at 5.2 µM; in experiment [25], 5.5 µM; in experiment [12] it was 1.6 µM; in experiment [13] it was 1.8 µM; in [15], 2.5 µM; in experiment [18], 2.2 µM. Further, the concentration for 50% growth inhibition (GI50) in experiment [19] worked out at 4.9 µM; in experiment [20], 3.7 µM; in experiment [26], 1.9 µM. Besides, the outcome in [6], in [10] and in experiment [14] was Active. Moreover, the values for the IC50 in [16] and in experiment [19] were 2.63 µM and 2.08 µM, respectively.
